Screening data: PubChem, Johns Hopkins Ion Channel Center
This is a sample that favours compounds with a hit; in the whole collection about 2.3% have one here.
TRPC4 PAM = allosteric potentiators of mouse TRPC4 channel | Q9QUQ5 | HEK293 TRPC4beta/mu-opioid, DAMGO EC20, Fluo-4 Ca2+ flux; active compounds read high | B-score at 10 µM | 0.42% of 310,000 active | AID 2227;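 active = B-score of calcium response area above 5 SD of library B-scores, with initial fluorescence ratio within 5 SD of library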;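 note: B-score of integrated fluorescence ratio over time as area under calcium response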
TRPC4 agonist = activators of mouse TRPC4 channel; Q9QUQ5; HEK293 TRPC4beta/mu-opioid, Fluo4 calcium fluorescence; active compounds read high; B-score at 10 µM; 0.49% of 310,000 active; AID 2237;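 active = B-score above 5 SD of library B-scores, and initial fluorescence ratio not above library mean plus 5 SD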;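 note: positive B-score marks a calcium rise read as TRPC4 activation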
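Incubation: 45 min room-temperature Fluo4 loading, 110 s read / System: HEK293 cells stably co-expressing mouse TRPC4beta and mu-opioid receptor / Signal: Fluo4 fluorescence, kinetic / Control set: buffer (low) and maximal DAMGO (high) / Measure: integrated baseline-normalised fluorescence ratio, converted to per-well B score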
TRPC6 act = activators of mouse TRPC6 channel; HEK293-TRPC6 membrane potential dye fluorescence; active compounds read high; B-score at 10 µM; 0.13% of 310,000 active; AID 2550;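 active = B-score of the integrated fluorescence ratio above library mean plus 3 SD, and starting fluorescence ratio within library mean plus 5 SD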;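 note: higher score means more depolarization so channel activation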
TRPC4 inh = inhibitors of mouse TRPC4 channel; Q9QUQ5; HEK293 TRPC4beta/mu-opioid, DAMGO-evoked Fluo4 calcium flux; active compounds read low; B-score at 10 µM; 0.39% of 300,000 active;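 active = B-score over 3 SD under the library average, no early fluorescence shift, positive overall ratio signal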
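Assay system – HEK293 line stably carrying TRPC4beta and mu-opioid receptor · Doses – single dose · Detection – Fluo4 calcium-dye fluorescence, kinetic read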
TRPC6 inh = mouse TRPC6 channel inhibition | Q61143 | HEK293-TRPC6, membrane potential dye, ACh-evoked depolarization; active compounds read low | 1.1% of 310,000 active | B-score at 10 µM;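 active = B-score under library mean minus 3 SD, initial fluorescence not abnormally high, positive integrated signal ratio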;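 note: B-score derived from integrated fluorescence ratio over the kinetic read; more negative B-score means stronger inhibition of depolarization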
TRPC4 spec 2 = second selectivity test of TRPC6 inhibitors: effect on mouse TRPC4; shares compounds with TRPC6 inh; HEK293 TRPC4/MOR, membrane potential dye fluorescence; channel activated by saturating DAMGO dose; inhibition, % at 10 µM; 42% of 920 active; AID 2776;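 active = compounds whose fluorescence signal differed from control wells by over 3 SD, either direction, in both duplicate plates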
TRPC4 spec = selectivity of TRPC6 inhibitors: effect on mouse TRPC4; HEK293 TRPC4/mu-opioid, membrane potential fluorescence; shares compounds with TRPC6 inh; 61% of 920 active; activity change, negative = inhibition, % at 10 µM; AID 2777;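 active = rise or fall in signal beyond 3 SD of buffer-only wells in both replicate plates, either sign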;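 note: integrated kinetic ratio of fluorescence range over baseline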
HEK293 MPD ctr 2-1 = parental HEK293 nonspecific activity of TRPC6 inhibitors, second screen; parental HEK293 membrane potential dye fluorescence; maximal acetylcholine challenge after compound addition; signal change vs control, % at 10 µM; 31% of 920 active; shares compounds with TRPC6 inh;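 active = membrane potential signal moving either way by over 3 SD of the maximum-effect control, in both duplicate plates, meaning non-specific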
HEK293 MPD ctr-1 = parental HEK293 nonspecific activity of TRPC6 inhibitors; shares compounds with TRPC6 inh; parental HEK293 membrane potential dye fluorescence; membrane potential signal change, % at 10 µM; 60% of 920 active; AID 2780;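 active = membrane potential signal shifting up or down by more than 3 SD of buffer-only wells, on both duplicate plates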
HEK293 MPD ctr-2 = counter-screen for TRPC6 modulators: effect in parental HEK293 cells | shares compounds with TRPC6 inh | membrane potential dye fluorescence | AID 488924 | membrane potential signal change, % at 10 µM | 51% of 2,400 active;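 active = membrane potential signal moves up or down beyond 5 SD from buffer-only wells, on both duplicate plates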
HEK293 MPD ctr 2-2 = second check of TRPC6 modulator effects in parental HEK293 cells | inhibition, % at 10 µM | membrane potential dye fluorescence; after compound, maximal acetylcholine stimulation | AID 488926 | 14% of 2,400 active | shares compounds with TRPC6 inh;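 active = membrane potential signal drops by more than 5 SD from the mean control signal, in both duplicate plates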;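 note: plate controls were acetylcholine ECmax control wells for no effect and buffer only wells for full effect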
TRPC4 ctr mod = selectivity of TRPC6 modulators against mouse TRPC4. shares compounds with TRPC6 inh. HEK293 TRPC4/mu-opioid, membrane potential fluorescence. percent change from control (negative = decrease, positive = increase), % at 10 µM. 69% of 2,400 active. AID 488927;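 active = membrane potential signal moved up or down beyond 5 SD of buffer control wells, in both duplicate plates, actives on both sides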;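 note: plate controls were assay buffer wells for no effect and DAMGO maximal-effect wells for full effect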
TRPC4 ctr inh 2 = second check of whether TRPC6 modulators also affect mouse TRPC4; shares compounds with TRPC6 inh; inhibition, % at 10 µM; 55% of 2,400 active; AID 488928; HEK293 TRPC4/mu-opioid, membrane potential dye fluorescence; stimulated with maximal-effect DAMGO;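 active = drop in membrane potential signal beyond 5 SD of the control wells in both duplicate plates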;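 note: TRPC4 counter screen for TRPC6 hits run under conditions tuned for TRPC6 not TRPC4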
TRPC6 block conf = mouse TRPC6 inhibitor confirmation; shares compounds with TRPC6 inh; HEK293-TRPC6, membrane potential dye, ACh-evoked depolarization; inhibition, % at 10 µM; 43% of 3,300 active; AID 488960;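 active = fluorescence ratio falls more than 5 SD below the full-stimulation control mean, in both duplicate runs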;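 note: integrated fluorescence ratio of peak minus minimum over baseline after agonist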
TRPC6 act confirm = mouse TRPC6 activator confirmation; shares compounds with TRPC6 inh; HEK293-TRPC6 membrane potential dye fluorescence, FDSS; activation, % at 10 µM; 11% of 2,800 active; AID 488961;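 active = ratio signal rise beyond 5 SD above unstimulated control wells' mean, seen in both duplicate runs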;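 note: plate controls were buffer EC0 wells for no effect and acetylcholine ECmax response for full effect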
* = called active by the depositor; i = inactive; x = no result shown.

SMILES	TRPC4 PAM	TRPC4 agonist	TRPC6 act	TRPC4 inh	TRPC6 inh	HEK293 MPD ctr-2	HEK293 MPD ctr 2-2	TRPC4 ctr mod	TRPC4 ctr inh 2	TRPC6 block conf	TRPC6 act confirm	others
COc1ccc([C@@H]2[C@@H]3C(=O)N(C(C)(C)C)C(=O)[C@@H]3[C@]3(Cc4ccccc4)C(=O)N(c4ccc(Br)cc4)C(=O)N23)cc1	i	i	i	i	-6.1*	i	i	i	i	i	i
COc1cccc(CC2(CO)CCCN(Cc3ccc(-c4ccco4)cc3)C2)c1 (stereo unspecified)	i	i	i	i	i	x	x	x	x	x	x
Cc1ccc(Cn2c(=N)n(CC(O)COc3ccccc3)c3ccccc32)cc1 (stereo unspecified)	i	72*	i	i	-5.9*	i	i	68%*	115%*	46%*	x
CC(=O)c1cccc(Nc2c3c(nc4ccccc24)CCC3)c1	i	i	i	i	i	x	x	x	x	x	x
CC(=O)c1cccc(Nc2cc(C)nc3c(C)cccc23)c1	i	i	i	i	-5.4*	-122%*	57%*	-26%*	52%*	52%*	i
CC12CCC(C(=O)Nc3cccc(Cl)c3Cl)([C@H](Br)C1=O)C2(C)C (stereo partly specified)	i	i	i	i	i	x	x	x	x	x	x
COc1ccc(C)cc1Nc1nc(N)c2ccccc2n1	i	i	i	i	-10*	-221%*	112%*	-52%*	91%*	100%*	i
CCCc1nc2c(C)cc(C)cc2c(N)c1CC	i	i	i	i	-6*	-94%*	i	-18%*	60%*	i	i
OC(COc1ccc2ccccc2c1Br)Cn1ccnc1 (stereo unspecified)	i	i	i	i	i	x	x	x	x	x	x
CCC(C(=O)NC1CCCCC1)n1c(SCc2cccc(F)c2)nc2ccncc21 (stereo unspecified)	i	i	i	i	-5.1*	i	i	i	i	i	i
Cc1c2ccccc2nc2c(F)c(N(C)C)c(F)c(F)c12	i	i	i	i	i	x	x	x	x	x	x
Cc1cc(C)n(-c2ccc(C(F)(F)F)cc2[N+](=O)[O-])n1	i	i	i	i	-5.3*	i	i	9.5%*	i	i	i
CCOC(=O)N1CCN(c2ccc(S(=O)(=O)N(Cc3ccccc3)Cc3ccccc3)cn2)CC1	i	i	i	i	-5.3*	i	i	12%*	i	i	i
CCCCC[n+]1cccc2c3ccccc3ccc21	i	i	i	i	-9.2*	-238%*	i	-39%*	66%*	58%*	i
